Results from ChEMBL document CHEMBL1148007, “Synthesis of new S-derivatives of clubbed triazolyl thiazole as anti-Mycobacterium tuberculosis agents” (Bioorg Med Chem, 2007).

Experiments:
[1] = Cytotoxicity against Vero-C1008 cells at 6.25 to 50 ug/mL by neutral red uptake assay; assay type: cell-based; settings: chlorocebus sabaeus
How it was run: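 Vero-C-1008 cells exposed to 6.25 to 50 μg/mL compound; viability read by neutral red uptake.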

[2] = test system: Mycobacterium tuberculosis; assay: Antitubercular activity against Mycobacterium tuberculosis H37Rv at 6.25 ug/mL by MABA assay; assay type: functional; settings: read-out: GI
How it was run: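 Primary screen against M. tuberculosis H37Rv (ATCC 27294) in BACTEC 12B medium by broth microdilution Microplate Alamar Blue Assay; fluorescent compounds run instead in BACTEC 460 radiometric system. Compounds above 95% inhibition counted active.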

[3] = test system: Mycobacterium tuberculosis; assay: Antitubercular activity against Mycobacterium tuberculosis H37Rv by MABA assay; assay type: functional
How it was run: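 Actives re-tested at lower concentrations against H37Rv (ATCC 27294) in BACTEC 12B medium by Microplate Alamar Blue Assay. MIC taken as lowest concentration giving […] fluorescence reduction versus controls; rifampin reference.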

[4] = test system: Pseudomonas aeruginosa; assay: Antibacterial activity against Pseudomonas aeruginosa at 50 to 100 uM after 24 hrs by well diffusion method; assay type: functional
How it was run: (§1)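 Nutrient agar plates with 10 mm wells cut by cork borer; 24-h subcultured bacteria swabbed on. Compounds dissolved in chloroform, 50 to 100 μM added to wells, gentamycin as standard. Incubated 24 h at 24–28 °C; inhibition zone diameter measured and converted to percent inhibition.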

[5] = test system: Escherichia coli; assay: Antibacterial activity against Escherichia coli at 50 to 100 uM after 24 hrs by well diffusion method; assay type: functional; how it was run: as §1
[6] = test system: Salmonella typhi; assay: Antibacterial activity against Salmonella typhi at 50 to 100 uM after 24 hrs by well diffusion method; assay type: functional, Salmonella enterica subsp. enterica serovar Typhi; design: unit not given here; how it was run: as §1
[7] = test system: Staphylococcus aureus; assay: Antibacterial activity against Staphylococcus aureus at 50 to 100 uM after 24 hrs by well diffusion method; assay type: functional; how it was run: as §1

SMILES	Activity [1]	inhibition of growth at 6.25 µg/mL [2] [%]	MIC [3]	inhibition zone [4] [mm]	inhibition zone [5] [mm]	Inhibition [6]	inhibition zone [7] [mm]
CC(=O)Nc1nc(Cc2nnc(SCC(=O)N/N=C/c3ccccc3)n2NC(=O)c2ccc(Cl)cc2)cs1	Non-toxic	96	3.13 µM	20	20	20	25
O=C(O)CCNc1nc(Cc2nnc(S)n2NC(=O)c2cccc([N+](=O)[O-])c2)cs1	Non-toxic	96	6.25 µM	25	18	19	28
N#CCSc1nnc(Cc2csc(NCCC(=O)O)n2)n1NC(=O)c1cccc([N+](=O)[O-])c1	Non-toxic	96	< 6.25 µg/mL	23	24	24	25
O=C(CSc1nnc(Cc2csc(NC(=O)CCl)n2)n1NC(=O)c1ccc(Cl)cc1)N/N=C/c1ccccc1	Non-toxic	96	3.13 µM	19	19	17	24
CC(=O)Nc1nc(Cc2nnc(S)n2N)cs1	Non-toxic	96	< 6.25 µg/mL	27	22	24	28
O=C(O)CCNc1nc(Cc2nnc(S)n2NC(=O)c2ccc(Cl)cc2)cs1	Non-toxic	96	6.25 µM	17	15	22	11
O=C(Nc1nc(Cc2nnc(S)n2NC(=O)c2ccc(Cl)cc2)cs1)c1ccccc1	Non-toxic	96	6.25 µM	10	10	18	16
NNC(=O)CSc1nnc(Cc2csc(NC(=O)c3ccccc3)n2)n1NC(=O)c1cccc([N+](=O)[O-])c1	Non-toxic	100	6.25 µM	24	17	20	28
CC(=O)Nc1nc(Cc2nnc(SCC#N)n2NC(=O)c2ccc(Cl)cc2)cs1	Non-toxic	96	3.13 µM	20	23	24	28
CC(=O)Nc1nc(Cc2nnc(SCC(=O)NN)n2NC(=O)c2cccc([N+](=O)[O-])c2)cs1	Non-toxic	100	6.25 µM	23	22	17	19
CC(=O)Nc1nc(Cc2nnc(S)n2NC(=O)c2ccc(Cl)cc2)cs1	Non-toxic	96	6.25 µM	16	20	16	16
N#CCSc1nnc(Cc2csc(NCCC(=O)O)n2)n1NC(=O)c1ccc(Cl)cc1	Non-toxic	100	3.13 µM	29	21	25	30
O=C(CSc1nnc(Cc2csc(NC(=O)CCl)n2)n1NC(=O)c1cccc([N+](=O)[O-])c1)N/N=C/c1ccccc1	Non-toxic	100	1.56 µM	30	26	25	31
N#CCSc1nnc(Cc2csc(NC(=O)CCl)n2)n1NC(=O)c1ccc(Cl)cc1	Non-toxic	96	3.13 µM	28	26	16	24
NNC(=O)CSc1nnc(Cc2csc(NC(=O)c3ccccc3)n2)n1NC(=O)c1ccc(Cl)cc1	Non-toxic	96	6.25 µM	32	26	24	32
CC(=O)Nc1nc(Cc2nnc(SCC(=O)NN)n2NC(=O)c2ccc(Cl)cc2)cs1	Non-toxic	96	6.25 µM	16	12	14	16
Nn1c(S)nnc1Cc1csc(NC(=O)c2ccccc2)n1	Non-toxic	96	6.25 µM	20	18	14	22
O=C(Nc1nc(Cc2nnc(S)n2NC(=O)c2cccc([N+](=O)[O-])c2)cs1)c1ccccc1	Non-toxic	96	6.25 µM	24	16	12	11
N#CCSc1nnc(Cc2csc(NC(=O)c3ccccc3)n2)n1NC(=O)c1cccc([N+](=O)[O-])c1	Non-toxic	96	< 6.25 µg/mL	24	22	17	28
N#CCSc1nnc(Cc2csc(NC(=O)CCl)n2)n1NC(=O)c1cccc([N+](=O)[O-])c1	Non-toxic	100	< 6.25 µg/mL	24	19	24	24
O=C(O)CCNc1nc(Cc2nnc(SCC(=O)N/N=C/c3ccccc3)n2NC(=O)c2cccc([N+](=O)[O-])c2)cs1	Non-toxic	96	1.56 µM	32	26	27	30
O=C(CSc1nnc(Cc2csc(NC(=O)c3ccccc3)n2)n1NC(=O)c1cccc([N+](=O)[O-])c1)N/N=C/c1ccccc1	Non-toxic	96	0.39 µM	30	25	24	32
NNC(=O)CSc1nnc(Cc2csc(NC(=O)CCl)n2)n1NC(=O)c1ccc(Cl)cc1	Non-toxic	96	6.25 µM	18	12	12	16
